{"data": "Measurements pooled from the literature", "cell line": "HepG2", "effect on": "cell growth or viability"}
{"Compound": "CCN(CC)CCNC(=O)c1c(C)[nH]c(/C=C2\\C(=O)Nc3ccc(F)cc32)c1C", "technique": "SRB", "IC50 [µM]": 1.35}
{"Compound": "CC/C(=C(\\c1ccccc1)c1ccc(OCCN(C)C)cc1)c1ccccc1", "IC50 [µM]": 17.4}
{"Compound": "O=C1CS/C(=N\\c2ccc(F)cc2O)N1c1nnc(-c2ccc(C(F)(F)F)cc2/N=C2\\SCC(=O)N2c2ccc(F)cc2O)s1", "technique": "MTT", "IC50 [µM]": 19.5}
{"Compound": "Cc1noc(-c2nn(Cc3ccc(Cl)cc3Cl)c3ccccc23)n1", "time": "48 h", "IC50 [µM]": 51.4}
{"Compound": "Cc1c2c(nn1C)CSCc1cc(n(C)n1)CSc1cc(c3ccccc3c1)OCCCc1c(C(=O)O)n(C)c3c-2c(Cl)ccc13", "technique": "CCK-8", "IC50 [µM]": 50}
{"Compound": "CN1CCC(NC2CCc3[nH]c4c(C(N)=O)ccc(-c5ccccc5Cl)c4c3C2)CC1 (centres unmarked)", "time": "96 h", "IC50 [µM]": 0.0202}
{"Compound": "O=C(/C=C/c1ccc(F)cc1)c1nc2ccccc2n1Cc1cn([C@@H]2OC[C@@H](O)[C@H](O)[C@H]2O)nn1", "technique": "LDH", "time": "48 h", "IC50 [µM]": 1.63}
{"Compound": "O=C1CSC(=Nc2cc([N+](=O)[O-])ccc2[N+](=O)[O-])N1c1nnc(-c2ccc(C(F)(F)F)cc2N=C2SCC(=O)N2c2cc([N+](=O)[O-])ccc2[N+](=O)[O-])s1", "technique": "MTT", "IC50 [µM]": 80.2}
{"Compound": "CCOC(=O)c1c(-c2ccc(OC)cc2)oc2ccc(OCc3cn(Cc4ccccc4)nn3)c(CN3CCCCC3)c12", "technique": "resazurin", "time": "18 h", "IC50 [µM]": 70.5}
{"Compound": "O=C1CS/C(=N\\c2cc(C(F)(F)F)ccc2-c2nnc(N3C(=O)CS/C3=N\\c3cccc(Cl)c3)s2)N1c1cccc(Cl)c1", "technique": "MTT", "IC50 [µM]": 58.1}
{"Compound": "CC(=O)c1nc2ccccc2n1Cc1cn([C@@H]2OC[C@@H](O)[C@H](O)[C@H]2O)nn1", "technique": "LDH", "time": "48 h", "IC50 [µM]": 1.55}
{"Compound": "COc1ccc(C[C@H](N)C(=O)N[C@H]2[C@@H](O)[C@H](n3cnc4c(N(C)C)ncnc43)O[C@@H]2CO)cc1", "technique": "resazurin", "time": "72 h", "IC50 [µM]": 1.25}
{"Compound": "CCCNC(=S)N/N=C/c1cccc2cc3ccccc3nc12", "technique": "MTT", "time": "48 h", "IC50 [µM]": "> 50"}
{"Compound": "COc1ccc(N(Cc2csc(-c3ccccc3)n2)C(=O)CCCCCC(=O)NO)cc1", "technique": "MTT", "time": "72 h", "IC50 [µM]": 0.12}
{"Compound": "CC(C)CNC(=S)N/N=C/c1cccc2cc3ccccc3nc12", "technique": "MTT", "time": "48 h", "IC50 [µM]": "> 50"}
{"Compound": "Fc1ccc2c(-c3nnc(Cc4ccccc4)s3)nn(Cc3ccccc3)c2c1", "time": "48 h", "IC50 [µM]": 29.1}
{"Compound": "C#CCNC(=O)c1c(-c2ccc(OC)cc2)oc2ccc(O)c(CN3CCCCC3)c12", "technique": "resazurin", "time": "18 h", "IC50 [µM]": 53.2}
{"Compound": "O=C1CS/C(=N\\c2ccccc2Cl)N1c1nnc(-c2ccc(C(F)(F)F)cc2/N=C2\\SCC(=O)N2c2ccccc2Cl)s1", "technique": "MTT", "IC50 [µM]": 55.5}
{"Compound": "COc1cccc2c1C(=O)c1c(O)c3c(c(O)c1C2=O)C[C@@](O)(C(=O)CO)C[C@@H]3O[C@H]1C[C@H](N)[C@H](O)[C@H](C)O1", "time": "96 h", "IC50 [µM]": 0.109}
{"Compound": "COc1ccc2c(-c3ncc(-c4ccccc4)o3)nn(Cc3ccccc3)c2c1", "time": "48 h", "IC50 [µM]": 89.7}
{"Compound": "COc1cccc2c1C(=O)c1c(O)c3c(c(O)c1C2=O)C[C@@](O)(C(=O)CO)C[C@@H]3O[C@H]1C[C@H](N)[C@H](O)[C@H](C)O1", "technique": "MTT", "time": "75 h", "IC50 [µM]": 0.48}
{"Compound": "S=C(N/N=C/c1cccc2cc3ccccc3nc12)Nc1ccccc1", "technique": "MTT", "time": "48 h", "IC50 [µM]": "> 50"}
{"Compound": "O=C1CS/C(=N\\c2ccccc2O)N1c1nnc(-c2ccc(C(F)(F)F)cc2/N=C2\\SCC(=O)N2c2ccccc2O)s1", "technique": "MTT", "IC50 [µM]": 31.1}
{"Compound": "NC(=O)c1cnc(NCCc2ccc(O)c(Cl)c2)nc1NCc1ccccc1", "technique": "CCK-8", "time": "48 h", "IC50 [µM]": 1.37}
{"Compound": "COc1ccc(N=C2SCC(=O)N2c2nnc(-c3ccc(C(F)(F)F)cc3N=C3SCC(=O)N3c3ccc(OC)cc3)s2)cc1", "technique": "MTT", "IC50 [µM]": 70.1}
{"Compound": "O=C(O)c1nn(Cc2ccc(Cl)cc2Cl)c2ccccc12", "time": "48 h", "IC50 [µM]": 74.7}
{"Compound": "O=C(/C=C/c1ccc(F)cc1)c1nc2ccccc2n1Cc1cn([C@@H]2O[C@H](CO)[C@H](O)[C@H](O)[C@H]2O)nn1", "technique": "LDH", "time": "48 h", "IC50 [µM]": 1.64}
{"Compound": "CC(C)[C@@H](C)NC(=O)c1cc(-c2cc3ccccc3n2C)cc(C(=O)NCCc2ccccn2)n1", "technique": "CCK-8", "IC50 [µM]": 12.7}
{"Compound": "c1ccc(Cn2nc(-c3nc(-c4ccccc4)n[nH]3)c3ccccc32)cc1", "time": "48 h", "IC50 [µM]": 60.8}
{"Compound": "COc1cccc2c1C(=O)c1c(O)c3c(c(O)c1C2=O)C[C@@](O)(C(=O)CO)C[C@@H]3O[C@H]1C[C@H](N)[C@H](O)[C@H](C)O1", "technique": "LDH", "time": "48 h", "IC50 [µM]": 3.81}
{"Compound": "CSc1ccccc1-c1cc(C(N)=O)c2[nH]c3c(c2c1)CC(N)CC3 (centres unmarked)", "IC50 [µM]": 2.46}
{"Compound": "Clc1ccc(Cn2nc(-c3nc(-c4ccccc4)no3)c3ccccc32)c(Cl)c1", "time": "48 h", "IC50 [µM]": 59.9}
{"Compound": "CC1=CC(=O)c2ccccc2C1=O", "technique": "MTT", "IC50 [µM]": 9.25}
{"Compound": "CNC(=S)N/N=C/c1cccc2cc3ccccc3nc12", "technique": "MTT", "time": "48 h", "IC50 [µM]": 42}
{"Compound": "COc1ccc(N(Cc2csc(-c3ccc(Br)cc3)n2)C(=O)CCCCCC(=O)NO)cc1", "technique": "MTT", "time": "72 h", "IC50 [µM]": 0.57}
{"Compound": "C#CCn1c(C2CC(c3ccc(F)cc3)=NN2C(C)=O)nc2ccccc21 (centres unmarked)", "technique": "LDH", "time": "48 h", "IC50 [µM]": 3.25}
{"Compound": "FC(F)(F)c1ccc(-c2noc(-c3nn(Cc4ccc(Cl)cc4Cl)c4ccccc34)n2)cc1", "time": "48 h", "IC50 [µM]": 251}
{"Compound": "COc1cccc2c1C(=O)c1c(O)c3c(c(O)c1C2=O)C[C@@](O)(C(=O)CO)C[C@@H]3O[C@H]1C[C@H](N)[C@H](O)[C@H](C)O1", "technique": "MTT", "IC50 [µM]": 31.2}
{"Compound": "c1ccc(Cn2nc(-c3ncc(-c4ccccc4)s3)c3ccccc32)cc1", "time": "48 h", "IC50 [µM]": 27.7}
{"Compound": "CC(=O)O[C@@H]1[C@@H](OC(C)=O)[C@H](OC(C)=O)CO[C@H]1n1cc(Cn2c(C(C)=O)nc3ccccc32)nn1", "technique": "LDH", "time": "48 h", "IC50 [µM]": 1.65}
{"Compound": "N=C(CC(O)c1cc2c(F)cc(F)cc2c2cc(C(F)(F)F)ccc12)Nc1ccc(Br)cc1 (centres unmarked)", "technique": "neutral red", "time": "24 h", "IC50 [µM]": 9.7}
